Reference: ChEMBL document CHEMBL1130266, “Monoaryl- and bisaryldihydroxytropolones as potent inhibitors of inositol monophosphatase” (J Med Chem, 1997)

Test: Concentration required to inhibit the activity of inositol monophosphatase by 50%
Procedure, shortened: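 Human recombinant IMPase expressed in E. coli and purified to homogeneity. […] Enzyme adjusted so ≤10% substrate used. Duplicate rates at six inhibitor concentrations plus no-inhibitor control, fitted to v = V0/(1+[I]/IC50).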

O=c1c(O)c(-c2cc3ccccc3o2)cc(-c2cc3ccccc3o2)c(O)c1O
IC50: 40 µM

O=Cc1cccc(-c2cc(-c3cccc(C=O)c3)c(O)c(=O)c(O)c2O)c1
IC50: > 100 µM

O=c1ccc(-c2cccc(-c3nnc(-c4ccc5ccccc5c4)o3)c2)c(O)c(O)c1O
IC50: 40 µM

O=c1ccc(-c2ccc3ccccc3c2)c(O)c(O)c1O
IC50: > 100 µM

O=c1c(O)c(-c2ccccc2F)cc(-c2ccccc2F)c(O)c1O
IC50: > 200 µM

NCCc1ccc(-c2ccc(=O)c(O)c(O)c2O)cc1
IC50: 90 µM

CC(=O)Nc1cccc(-c2ccc(=O)c(O)c(O)c2O)c1
IC50: 20 µM

O=c1ccc(-c2ccc(O)cc2)c(O)c(O)c1O
IC50: 10 µM

O=c1c(O)c(-c2ccc(C(F)(F)F)cc2)cc(-c2ccc(C(F)(F)F)cc2)c(O)c1O
IC50: 200 µM

O=c1c(O)c(-c2ccc(O)cc2)cc(-c2ccc(O)cc2)c(O)c1O
IC50: 10 µM

O=c1ccc(-c2cncnc2)c(O)c(O)c1O
IC50: 10 µM

O=c1c(O)c(O)ccc(-c2cccc(O)c2O)c1O
IC50: 7 µM

O=c1c(O)c(O)ccc(-c2ccsc2)c1O
IC50: 25 µM

O=c1c(O)cccc(O)c1O
IC50: 10 µM

O=c1c(O)c(O)ccc(-c2ccc(C(F)(F)F)cc2)c1O
IC50: 130 µM

N#Cc1cccc(-c2ccc(=O)c(O)c(O)c2O)c1
IC50: 4 µM

O=Cc1cccc(-c2ccc(O)c(O)c(=O)c2O)c1
IC50: 20 µM

O=c1c(O)c(O)ccc(-c2cc(C(F)(F)F)cc(C(F)(F)F)c2)c1O
IC50: 10 µM

O=c1c(O)c(-c2cccc(-c3nnc(-c4ccc5ccccc5c4)o3)c2)cc(-c2cccc(-c3nnc(-c4ccc5ccccc5c4)o3)c2)c(O)c1O
IC50: > 200 µM

O=c1ccc(-c2cccc3ccccc23)c(O)c(O)c1O
IC50: 20 µM

O=c1c(O)c(-c2ccsc2)cc(-c2ccsc2)c(O)c1O
IC50: 35 µM

O=c1cccc(-c2ccccc2)c(O)c1O
IC50: 200 µM

O=c1c(O)c(-c2cccc(C(F)(F)F)c2)cc(-c2cccc(C(F)(F)F)c2)c(O)c1O
IC50: > 200 µM

O=c1ccc(-c2ccccc2F)c(O)c(O)c1O
IC50: 65 µM

O=c1c(O)c(-c2cc(C(F)(F)F)cc(C(F)(F)F)c2)cc(-c2cc(C(F)(F)F)cc(C(F)(F)F)c2)c(O)c1O
IC50: 70 µM

O=c1c(O)c(-c2ccc3ccccc3c2)cc(-c2ccc3ccccc3c2)c(O)c1O
IC50: > 100 µM

O=c1c(O)c(O)ccc(-c2cccc([N+](=O)[O-])c2)c1O
IC50: 8 µM

O=c1c(O)c(O)ccc(-c2cc3ccccc3o2)c1O
IC50: 7 µM

O=c1c(O)c(Br)cc(Br)c(O)c1O
IC50: 10 µM

CC(=O)Nc1cccc(-c2cc(-c3cccc(NC(C)=O)c3)c(=O)c(O)c(O)c2O)c1
IC50: 65 µM

O=c1c(O)c(O)ccc(-c2cccs2)c1O
IC50: 15 µM

N#Cc1cccc(-c2cc(-c3cccc(C#N)c3)c(O)c(=O)c(O)c2O)c1
IC50: 30 µM

O=c1c(O)c(-c2cccc3ccccc23)cc(-c2cccc3ccccc23)c(O)c1O
IC50: > 100 µM

O=c1ccc(CCCCO)c(O)c(O)c1O
IC50: 5 µM

O=c1ccc(-c2ccccc2)c(O)c(O)c1O
IC50: 20 µM

O=c1c(O)c(O)ccc(-c2cccc(C(F)(F)F)c2)c1O
IC50: 10 µM

O=c1c(O)c(-c2cccc([N+](=O)[O-])c2)cc(-c2cccc([N+](=O)[O-])c2)c(O)c1O
IC50: 20 µM

O=c1c(O)c(O)ccc2cc(O)c(O)c(O)c12
IC50: > 200 µM
